Measured values: ChEMBL document CHEMBL1130173, “A model for binding of structurally diverse natural product inhibitors of protein phosphatases PP1 and PP2A” (J Med Chem, 1997)
*1 amine or outer side, *2 acyl side, *3 side chain or, on linkers, in order; H or OH if unused. Where a SMILES comes first, the peptide text is derived from it. Bridges are numbered along the chain shown (N, C = ends). [ ]: non-standard residue; d: D form. Adda = CO[C@@H](Cc1ccccc1)[C@@H](C)/C=C(C)/C=C/[C@H](N[*:1])[C@H](C)C(=O)[*:2]; dAsp(3S-Me) = C[C@H](C(=O)[*:3])[C@@H](N[*:1])C(=O)[*:2]; d(γGlu) = O=C(O)[C@@H](CCC(=O)[*:2])N[*:1]; NMeDha = C=C(NC)C(=O)O

Tests used:
[1] = biological target: T1, Serine-threonine protein phosphatase 2A regulatory subunit (Gallus gallus, UniProt Q8AWE3); test: Observed inhibition activity against protein phosphatase 2A (PP2A)
T1 sequence (Q8AWE3 whole entry): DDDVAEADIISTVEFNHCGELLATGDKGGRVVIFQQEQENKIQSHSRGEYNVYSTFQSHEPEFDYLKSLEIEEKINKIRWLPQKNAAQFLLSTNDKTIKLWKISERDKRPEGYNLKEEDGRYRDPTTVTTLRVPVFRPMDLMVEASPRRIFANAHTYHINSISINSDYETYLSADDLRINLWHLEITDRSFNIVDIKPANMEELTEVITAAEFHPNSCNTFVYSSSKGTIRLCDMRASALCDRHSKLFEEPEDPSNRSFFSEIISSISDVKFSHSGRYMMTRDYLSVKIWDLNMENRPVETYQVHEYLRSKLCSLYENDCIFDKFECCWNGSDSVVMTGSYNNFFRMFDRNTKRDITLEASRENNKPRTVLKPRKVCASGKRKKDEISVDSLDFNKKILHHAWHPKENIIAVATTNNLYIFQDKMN

[2] = biological target: T1, Serine-threonine protein phosphatase 2A regulatory subunit; test: Inhibition activity against protein phosphatase 2A (PP2A), activity taken from literature
[3] = biological target: T1, Serine-threonine protein phosphatase 2A regulatory subunit; test: (§1) Observed inhibition activity of the compounds against protein phosphatases 2A (PP2A)
Procedure, shortened: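 Commercial PP2A (e.g. 3 mU) in MOPS/2-mercaptoethanol/MgCl2/albumin dilution buffer. Preincubated 10 min with inhibitor at pH 8.0 Tris-HCl. Reaction started with KR-pT-IRR phosphopeptide (0.2 mM stock), 60 min at 22 °C. Released phosphate measured by malachite green at 650 nm after 20 min development; IC50 from inhibition curves.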

[4] = biological target: T2, Serine/threonine-protein phosphatase 2A 55 kDa regulatory subunit B alpha isoform (Homo sapiens, UniProt P63151); test: as §1
T2 sequence (P63151 whole entry): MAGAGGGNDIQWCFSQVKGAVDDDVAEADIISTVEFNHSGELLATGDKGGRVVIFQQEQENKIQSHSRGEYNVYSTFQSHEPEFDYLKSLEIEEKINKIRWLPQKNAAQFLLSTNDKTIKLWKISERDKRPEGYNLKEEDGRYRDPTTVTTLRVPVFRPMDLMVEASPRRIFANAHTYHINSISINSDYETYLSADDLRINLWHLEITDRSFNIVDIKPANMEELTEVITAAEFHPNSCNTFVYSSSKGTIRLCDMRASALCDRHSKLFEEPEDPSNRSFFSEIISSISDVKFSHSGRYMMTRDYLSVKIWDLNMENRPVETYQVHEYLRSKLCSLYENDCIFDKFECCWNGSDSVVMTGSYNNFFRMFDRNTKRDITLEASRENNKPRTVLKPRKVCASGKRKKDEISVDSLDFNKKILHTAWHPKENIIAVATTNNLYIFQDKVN

Row | Compound | IC50 [1] [nM] | IC50 [2] [nM] | IC50 [3] [nM] | other results
1 | CC=C1C(=O)N[C@@H](C(=O)O)[C@H](C)C(=O)N[C@@H](CCCNC(=N)N)C(=O)N[C@@H](/C=C/C(C)=C/[C@H](C)[C@H](Cc2ccccc2)OC)[C@H](C)C(=O)N[C@@H](C(=O)O)CCC(=O)N1C | 0.2 | 1 |  | 
2 | COC([C@H](OC(=O)C[C@@H](O)C1=C(C)C(=O)OC1=O)C(C)C)[C@H](O)CC(=O)[C@@H](C)[C@@H](O)CC[C@@H](C)[C@@H]1O[C@]2(CC[C@@H](C)[C@H](CC[C@H](C)C(C)=O)O2)CC[C@@H]1C (single isomer, unassigned) [TAUTOMYCIN] |  |  | 10 | 
3 | COC[C@@H]([C@H](O)[C@H](O)C(=O)NCC[C@H](C)c1nc(/C=C/C[C@@H]2O[C@]3(C[C@@H](O)[C@@H]2C)O[C@H]([C@H](C[C@H](O)[C@H](C)[C@H](O)[C@H](C)/C=C(C)/C(C)=C/C=C/C(C)=C\C#N)OC)[C@H](OP(=O)(O)O)C3(C)C)co1)N(C)C [CALYCULIN A] |  |  | 7.3 | 
4 | COC[C@@H]([C@H](O)[C@H](O)C(=O)N[C@H](C)C[C@H](C)c1nc(/C=C/C[C@@H]2O[C@]3(C[C@@H](O)[C@@H]2C)O[C@H]([C@H](C[C@H](O)[C@H](C)[C@H](O)[C@H](C)/C=C(C)/C(C)=C/C=C/C(C)=C\C#N)OC)[C@H](OP(=O)(O)O)C3(C)C)co1)N(C)C [CALYCULIN] |  |  | 9.71 | 
5 | C=C1C(=O)N[C@H](C)C(=O)N[C@@H](CC(C)C)C(=O)N[C@@H](C(=O)O)[C@H](C)C(=O)N[C@@H](CCCNC(=N)N)C(=O)N[C@@H](/C=C/C(C)=C/[C@H](C)[C@H](Cc2ccccc2)OC)[C@H](C)C(=O)N[C@@H](C(=O)O)CCC(=O)N1C [MICROCYSTIN-LR] (R[Adda][d(γGlu)][NMeDha][dA]L[dAsp(3S-Me)]-OH; lactam N-7) |  |  |  | IC50 [4]: 0.065 nM
6 | C=C1[C@@H](O)[C@@H]2O[C@]3(CC[C@H](/C=C/[C@@H](C)[C@@H]4CC(C)=C[C@@]5(O[C@H](C[C@@](C)(O)C(=O)O)CC[C@H]5O)O4)O3)CC[C@H]2O[C@@H]1[C@@H](O)C[C@H](C)[C@H]1O[C@@]2(CCCCO2)CC[C@H]1C [OKADAIC ACID] | 0.45 | 1 |  | 
